Assay results: ChEMBL document CHEMBL1158487, “Small molecule chloropyramine hydrochloride (C4) targets the binding site of focal adhesion kinase and vascular endothelial growth factor receptor 3 and suppresses breast cancer growth in vivo” (J Med Chem, 2009)
Activity calls are given as the source filed them. The rule behind the calls is not given here.

Tests used:
T47D = assay: Cytotoxicity against human T47D cells after 72 hrs by MTS assay; type: functional, cell-based
Method in brief: (§1)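 MTS viability assay, read as mitochondrial dehydrogenase activity of metabolically active cells. Cells were seeded at 5.0 × 10^3 per well and attached overnight. Fresh medium with or without compound was added, followed by 72 h exposure at increasing concentrations. Error shown as ±SEM.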

HT-29 = assay: Cytotoxicity against human HT-29 cells after 72 hrs by MTS assay; type: functional, cell-based; details: HT-29, 72 h; method in brief: as §1
BT-474 [1] = assay: Relocalization of FAK-VEGFR3 complex from cytoplasm to nucleus in human BT474 cells at 10 uM after 24 hrs by confocal microscopy; type: functional, cell-based
Method in brief: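 BT474 cells given DMSO or 10 µM compound for 24 h, dual-immunostained for FAK (Alexa Fluor 488) and VEGFR-3 (Alexa Fluor 546), imaged by confocal microscopy; percentage of colocalized FAK/VEGFR-3 molecules derived by scatter-plot analysis.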

BT-474 [2] = assay: Decrease in colocalization of FAK-VEGFR3 complex in human BT474 cells at 10 uM after 24 hrs by confocal microscopy; type: functional; set-up: scale not given: the % may be the effect or the level left
Method in brief: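 Cells were treated for 24 h with DMSO or 10 µM compound, then dual-immunostained for FAK (Alexa Fluor 488) together with VEGFR-3 or paxillin (Alexa Fluor 546). Confocal microscopy with scatter-plot analysis gave the percentage of colocalized molecules.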

[3] = molecular target: Vascular endothelial growth factor receptor 3 (Homo sapiens) (UniProt P35916); assay: Inhibition of VEGFR3 phosphorylation in human MCF7 cells expressing VEGFR3 assessed as complete dephosphorylation at Tyr1063/1068 activation loop after 24 hrs by Western blotting; type: cell-based
[4] = molecular target: Vascular endothelial growth factor receptor 3 (Homo sapiens) (UniProt P35916); assay: Inhibition of VEGFR3 phosphorylation in human BT474 cells assessed as complete dephosphorylation at Tyr1063/1068 activation loop after 24 hrs by Western blotting; type: cell-based; details: BT-474
Method in brief: (§2)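 BT474 cells were exposed for 24 h to increasing doses (1 and 10 µM). Western blots of lysates were probed with a phospho-specific VEGFR-3 antibody for Tyr1063/1068 in the kinase activation loop.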

MCF7 [5] = assay: Antiproliferative activity against human MCF7 cells at 10 uM after 48 hrs by BrdU incorporation assay; type: functional, cell-based
Method in brief: (§3)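 Cells plated at 2.5 × 10^3 per well and allowed to attach overnight. Fresh growth medium with or without compound was added along with BrdU labelling reagent, and cells were incubated for the set time. BrdU incorporation was then read with a kit per the manufacturer. Data are mean ± SEM of three or more independent experiments, compared by two-tailed Student's t test.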

MCF7 [6] = assay: Antitumor activity against human MCF7 cells expressing VEGFR3 xenografted in nude-foxn1nu mouse assessed as reduction in tumor growth at 30 mg/kg after 21 days relative to control; type: functional, organism-based; set-up: dose 30 mg/kg
MDA-MB-231 = assay: Cytotoxicity against human MDA-MB-231 cells after 72 hrs by MTS assay; type: functional, cell-based; details: MDA-MB-231, 72 h; method in brief: as §1
PANC-1 = assay: Cytotoxicity against human PANC1 cells after 72 hrs by MTS assay; type: functional, cell-based; details: PANC-1, 72 h; method in brief: as §1
MCF7 [7] = assay: Cytotoxicity against human MCF7 cells expressing VEGFR3 assessed as cell viability after 48 hrs by MTS assay; type: functional, cell-based
Method in brief: (§4)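 Viability measured by MTS after 48 h exposure. Cells were seeded at 5.0 × 10^3 per well and attached overnight before compound-containing medium was added. BT474 is a […] subclone grown in RPMI-1640 with 10% FBS and 250 µg/ml insulin. MCF7 stable clones carried either empty pcDNA3 or VEGFR-3. Mean ± SEM, ≥3 experiments, two-tailed t test.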

[8] = molecular target: Vascular endothelial growth factor receptor 3 (Homo sapiens) (UniProt P35916); assay: Inhibition of VEGFR3 phosphorylation in human BT474 cells assessed as partial dephosphorylation at Tyr1063/1068 activation loop after 24 hrs by Western blotting; type: cell-based; details: BT-474; method in brief: as §2
MCF7 [9] = assay: Cytotoxicity against human MCF7 cells expressing VEGFR3 assessed as cell viability at 1 uM after 48 hrs by MTS assay; type: functional, cell-based; method in brief: as §4
MCF7 [10] = assay: Induction of apoptosis in human MCF7 cells expressing VEGFR3 assessed as PARP degradation after 48 hrs; type: functional, cell-based
[11] = Cytotoxicity against human C8161 cells after 72 hrs by MTS assay; type: functional, cell-based; details: C8161, 72 h; method in brief: as §1
MCF7 [12] = assay: Induction of apoptosis in human MCF7 cells expressing VEGFR3 after 48 hrs by TUNEL assay; type: functional, cell-based
[13] = molecular target: Vascular endothelial growth factor receptor 3 (Homo sapiens) (UniProt P35916); assay: Inhibition of VEGFR3 phosphorylation in human BT474 cells assessed as partial dephosphorylation at Tyr1063/1068 activation loop at 1 uM after 24 hrs by Western blotting; type: cell-based; details: BT-474
[14] = molecular target: Vascular endothelial growth factor receptor 3 (Homo sapiens) (UniProt P35916); assay: Inhibition of VEGFR3 phosphorylation in human MCF7 cells expressing VEGFR3 cells assessed as partial dephosphorylation at Tyr1063/1068 activation loop at 1 uM after 24 hrs by Western blotting; type: cell-based
[15] = Cytotoxicity against human MCF10A cells assessed as cell viability at 100 uM by MTS assay; type: cell-based; details: mcf-10a
Method in brief: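 MTS cell survival assay. Cells were plated at 5.0 × 10^3 per well and allowed to attach overnight, then given fresh medium with or without compound for the designated time. Absorbance was read per the kit protocol. Mean ± SEM of three or more independent experiments.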

MCF7 [16] = assay: Antiproliferative activity against human MCF7 cells expressing VEGFR3 after 48 hrs by BrdU incorporation assay; type: functional, cell-based; method in brief: as §3
[17] = molecular target: Vascular endothelial growth factor receptor 3 (Homo sapiens) (UniProt P35916); assay: Inhibition of VEGFR3 phosphorylation in human MCF7 cells expressing VEGFR3 assessed as complete dephosphorylation at Tyr1063/1068 activation loop at 10 uM by Western blotting; type: cell-based
MCF7 [18] = assay: Cytotoxicity against human MCF7 cells assessed as cell viability at 10 uM after 48 hrs by MTS assay; type: functional; method in brief: as §4
BT-474 [19] = assay: Cytotoxicity against human BT474 cells assessed as reduction in viability at 1 uM after 48 hrs by MTS assay; type: functional; method in brief: as §4
BT-474 [20] = assay: Antitumor activity against human BT474 cells xenografted in nude-foxn1nu mouse assessed as reduction in tumor growth at 10 mg/kg, ip qd administered day after injection of cells after 14 days relative to control; type: functional; set-up: scale not given: the % may be the effect or the level left; details: route intraperitoneal
Method in brief: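 Female 5–6-week hsd:athymic nude-foxn1nu mice (5 per group) received 2–5 × 10^6 BT474 cells per 200 µl subcutaneously in the right flank. Dosing at 10 mg/kg ip once daily began the next day. Tumours were measured thrice weekly, with volume = length × width² × 0.5. The study ended at 14 days against a vehicle group.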

[21] = molecular target: Focal adhesion kinase 1/vascular endothelial growth factor receptor 3 (Homo sapiens) (UniProt P35916+Q05397); assay: Disruption of FAK-VEGFR3 binding in human BT474 cells at 10 uM after 24 hrs by immunoprecipitation technique; type: cell-based; details: BT-474
Method in brief: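 BT474 cells were treated for 24 h with increasing concentrations and then lysed. Lysates were immunoprecipitated with anti-VEGFR-3 antibody, and co-precipitated FAK was detected by western blot.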

MCF7 [22] = assay: Antiproliferative activity against human MCF7 cells expressing VEGFR3 at 0.1 to 10 uM by BrdU incorporation assay; type: functional, cell-based; details: TDE = time-dependent effect; method in brief: as §3
COLO 205 = assay: Cytotoxicity against human COLO205 cells assessed as cell viability after 72 hrs by MTS assay; type: functional, cell-based; details: COLO 205, 72 h; method in brief: as §1
MCF7 [23] = assay: Induction of apoptosis in human MCF7 cells assessed as PARP degradation after 48 hrs; type: functional, cell-based
MCF7 [24] = assay: Induction of apoptosis in human MCF7 cells expressing VEGFR3 assessed as procaspase 8 activation after 48 hrs; type: functional, cell-based

Sequence of Vascular endothelial growth factor receptor 3 (Homo sapiens) (P35916 whole entry): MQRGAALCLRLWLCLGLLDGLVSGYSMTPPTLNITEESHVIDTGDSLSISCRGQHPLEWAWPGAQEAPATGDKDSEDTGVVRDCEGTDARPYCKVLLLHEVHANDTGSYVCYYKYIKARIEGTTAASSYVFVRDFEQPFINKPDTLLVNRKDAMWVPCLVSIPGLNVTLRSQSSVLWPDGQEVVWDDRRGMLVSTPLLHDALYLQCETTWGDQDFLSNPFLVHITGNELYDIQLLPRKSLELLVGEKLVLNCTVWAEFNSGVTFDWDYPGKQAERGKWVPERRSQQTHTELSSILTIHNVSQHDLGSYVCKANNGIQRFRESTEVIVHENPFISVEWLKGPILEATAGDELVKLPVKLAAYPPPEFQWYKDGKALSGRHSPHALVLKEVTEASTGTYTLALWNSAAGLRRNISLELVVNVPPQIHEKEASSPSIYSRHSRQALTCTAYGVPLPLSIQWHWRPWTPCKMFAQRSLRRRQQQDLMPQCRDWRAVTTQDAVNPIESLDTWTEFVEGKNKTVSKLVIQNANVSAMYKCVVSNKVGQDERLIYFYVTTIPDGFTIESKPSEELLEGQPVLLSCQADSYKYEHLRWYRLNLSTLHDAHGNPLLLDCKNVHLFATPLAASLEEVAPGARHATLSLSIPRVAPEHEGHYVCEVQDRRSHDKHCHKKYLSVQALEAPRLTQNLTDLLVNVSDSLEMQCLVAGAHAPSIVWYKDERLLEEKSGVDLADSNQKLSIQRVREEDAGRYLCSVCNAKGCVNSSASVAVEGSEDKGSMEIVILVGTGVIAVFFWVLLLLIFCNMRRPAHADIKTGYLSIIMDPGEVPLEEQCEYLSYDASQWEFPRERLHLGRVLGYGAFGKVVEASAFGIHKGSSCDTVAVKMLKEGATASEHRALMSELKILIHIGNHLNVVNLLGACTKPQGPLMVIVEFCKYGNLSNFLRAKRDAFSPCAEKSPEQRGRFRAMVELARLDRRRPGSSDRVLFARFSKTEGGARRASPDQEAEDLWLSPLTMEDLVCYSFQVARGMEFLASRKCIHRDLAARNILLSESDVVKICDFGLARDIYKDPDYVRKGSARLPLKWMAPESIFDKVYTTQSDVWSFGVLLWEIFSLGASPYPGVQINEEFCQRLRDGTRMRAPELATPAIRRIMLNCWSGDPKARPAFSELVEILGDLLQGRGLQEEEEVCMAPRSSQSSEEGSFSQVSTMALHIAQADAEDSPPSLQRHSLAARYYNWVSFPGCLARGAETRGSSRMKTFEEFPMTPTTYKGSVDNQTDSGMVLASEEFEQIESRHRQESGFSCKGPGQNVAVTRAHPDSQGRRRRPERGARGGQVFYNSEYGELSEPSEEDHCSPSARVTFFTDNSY
Sequence of Focal adhesion kinase 1/vascular endothelial growth factor receptor 3 (Homo sapiens) (P35916 whole entry, looked up): as the sequence (P35916 whole entry) above
Sequence of Focal adhesion kinase 1/vascular endothelial growth factor receptor 3 (Homo sapiens) (Q05397 whole entry, looked up): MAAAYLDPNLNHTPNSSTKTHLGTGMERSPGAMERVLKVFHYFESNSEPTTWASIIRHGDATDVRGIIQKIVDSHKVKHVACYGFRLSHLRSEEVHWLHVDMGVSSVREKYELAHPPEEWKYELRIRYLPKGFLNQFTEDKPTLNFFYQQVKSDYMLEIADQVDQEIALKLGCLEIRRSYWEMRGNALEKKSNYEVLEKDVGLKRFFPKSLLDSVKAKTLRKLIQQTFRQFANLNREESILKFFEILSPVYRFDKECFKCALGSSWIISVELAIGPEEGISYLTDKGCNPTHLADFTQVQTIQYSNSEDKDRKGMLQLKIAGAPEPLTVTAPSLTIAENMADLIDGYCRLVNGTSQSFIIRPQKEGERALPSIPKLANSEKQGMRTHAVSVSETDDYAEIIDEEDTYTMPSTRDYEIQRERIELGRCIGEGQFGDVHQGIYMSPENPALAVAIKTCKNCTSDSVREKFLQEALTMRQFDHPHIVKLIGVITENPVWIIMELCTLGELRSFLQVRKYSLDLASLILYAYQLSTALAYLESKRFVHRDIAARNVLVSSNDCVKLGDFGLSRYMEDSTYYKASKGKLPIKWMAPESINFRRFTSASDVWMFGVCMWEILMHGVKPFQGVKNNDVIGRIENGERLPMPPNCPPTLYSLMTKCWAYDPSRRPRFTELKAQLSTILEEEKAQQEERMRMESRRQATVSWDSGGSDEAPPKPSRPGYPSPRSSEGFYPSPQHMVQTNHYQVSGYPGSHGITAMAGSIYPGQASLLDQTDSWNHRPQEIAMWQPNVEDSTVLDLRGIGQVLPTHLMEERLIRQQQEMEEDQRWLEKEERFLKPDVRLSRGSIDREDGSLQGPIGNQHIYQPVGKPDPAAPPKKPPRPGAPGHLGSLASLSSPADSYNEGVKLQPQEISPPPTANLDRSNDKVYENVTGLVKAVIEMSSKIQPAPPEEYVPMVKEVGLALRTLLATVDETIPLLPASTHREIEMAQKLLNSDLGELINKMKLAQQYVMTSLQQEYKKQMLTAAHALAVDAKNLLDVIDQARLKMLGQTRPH

Compound: CN(C)CCN(Cc1ccc(Cl)cc1)c1ccccn1.Cl [CHLORPYRAMIN HYDROCHLORIDE]
- IC50 (T47D): 1 µM
- IC50 (HT-29): 1 µM
- Activity (BT-474 [1]): Active
- Activity (BT-474 [2]): 45%
- Activity [3]: Dose-dependent effect
- Activity [4]: Dose-dependent effect
- Activity (MCF7 [5]): inactive
- Activity (MCF7 [6]): inactive
- IC50 (MDA-MB-231): 1 µM
- IC50 (PANC-1): 1 µM
- Activity (MCF7 [7]): Dose-dependent effect
- Activity [8]: Dose-dependent effect
- Activity (MCF7 [9]): Active
- Activity (MCF7 [10]): Dose-dependent effect
- IC50 [11]: 1 µM
- Activity (MCF7 [12]): Dose-dependent effect
- Activity [13]: Active
- Activity [14]: Active
- Activity [15]: Active
- Activity (MCF7 [16]): Dose-dependent effect
- Activity [17]: Active
- fold change (FC) (MCF7 [18]): 2
- Activity (BT-474 [19]): 40%
- Activity (BT-474 [20]): 20%
- Activity [21]: Active
- Activity (MCF7 [22]): tde
- IC50 (COLO 205): 1 µM
- Activity (MCF7 [23]): Dose-dependent effect
- Activity (MCF7 [24]): Dose-dependent effect
